Data set [1] addresses T1, Transcription factor RelB (Homo sapiens) (UniProt Q01201).
T1 sequence (whole entry): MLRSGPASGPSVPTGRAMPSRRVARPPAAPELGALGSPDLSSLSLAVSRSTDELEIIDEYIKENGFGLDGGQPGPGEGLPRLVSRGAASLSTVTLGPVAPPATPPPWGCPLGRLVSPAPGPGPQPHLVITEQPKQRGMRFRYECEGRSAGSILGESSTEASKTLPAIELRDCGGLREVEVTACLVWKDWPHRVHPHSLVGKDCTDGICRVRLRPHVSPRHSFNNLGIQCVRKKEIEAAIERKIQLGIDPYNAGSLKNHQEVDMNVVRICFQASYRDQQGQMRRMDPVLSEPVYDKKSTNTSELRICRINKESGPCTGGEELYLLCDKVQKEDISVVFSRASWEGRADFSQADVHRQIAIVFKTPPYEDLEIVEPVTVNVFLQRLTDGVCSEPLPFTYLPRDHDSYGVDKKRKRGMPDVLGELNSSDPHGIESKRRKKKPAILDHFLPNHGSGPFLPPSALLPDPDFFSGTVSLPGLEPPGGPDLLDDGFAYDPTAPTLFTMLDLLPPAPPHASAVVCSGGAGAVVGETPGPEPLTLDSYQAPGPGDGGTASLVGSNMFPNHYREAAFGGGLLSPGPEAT
Put plainly: Inhibition of NF-kappaB in human JJN-3 cells assessed as reduction in RelB DNA binding activity up to 30 nM after 4 hrs by ELISA. The class given is cell-based. In general terms: ELISA stands for enzyme-linked immunosorbent assay.

A short description of data set [2]: Cytotoxicity against human B cells assessed as cell death after 48 hrs by annexin V/propidium iodide-staining based flow cytometry. Conditions: read-out: LC50. Put shortly:
(§1)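 Normal peripheral blood B or T cells from three donors were isolated by Histopaque density gradient and phenotyped for CD19/CD3/CD38/CD49d. They were used within 24 h in RPMI with 10% FBS, 1% glutamate and 1% pen/strep at 37 °C, 5% CO2. Cells at 1,000,000 cells/ml were exposed from 1 nM upward for 48 h, in triplicate. FITC-Annexin V/PI staining was read by flow cytometry, and LC50 was taken from the dose-response curves.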
A general note: Flow cytometry measures light scatter and fluorescence of single cells or particles in a stream.

Data set [3] in a line: Cytotoxicity against human T cells assessed as cell death after 48 hrs by annexin V/propidium iodide-staining based flow cytometry. Conditions: read-out: LC50. Put shortly:
as §1

The nature of data set [4]: Therapeutic index, ratio of LC50 for human B cells to LC50 for human primary CLL cells. The class given is toxicity. Conditions: B cells versus primary CLL cells, read-out: TI.
Data set [5] deals with JJN-3. The data set is described as follows: Cytotoxicity against human JJN-3 cells assessed as cell death after 48 hrs by annexin V/propidium iodide-staining based flow cytometry. The class given is functional. Conditions: JJN-3, 48 h, read-out: LC50 (the source's name). Put shortly: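 JJN-3 cells were grown in DMEM with 20% FBS, 1% pen/strep and 1% pyruvate at 37 °C, 5% CO2. They were seeded at 1,000,000 cells/ml and exposed to compound from 1 nM upward for 48 h, in triplicate. Cell death was measured by Annexin V-FITC/propidium iodide flow cytometry, and LC50 was derived from sigmoidal dose-response curves.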

A short description of data set [6]: Cytotoxicity against human primary CLL cells assessed as cell death after 48 hrs by annexin V/propidium iodide-staining based flow cytometry. The class given is functional. To be noted: read-out: LC50 (the source's name). A digest of the protocol: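 Primary patient CLL cells were isolated by Histopaque density gradient, phenotyped by flow cytometry and used within 24 h. Culture was RPMI with 10% FBS, 1% glutamate and 1% pen/strep, plus IL-4 5 ng/ml added with compound, at 37 °C, 5% CO2. Cells at 1,000,000 cells/ml were treated from 1 nM upward for 48 h, in triplicate. Annexin V-FITC/PI was read by flow cytometry, and LC50 came from sigmoidal dose-response fits.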

The nature of data set [7]: Therapeutic index, ratio of LC50 for human T cells to LC50 for human primary CLL cells. The class given is toxicity. To be noted: T cells versus primary CLL cells, read-out: TI.
The target in data set [8] is T2, Nuclear factor NF-kappa-B p105 subunit (Homo sapiens) (UniProt P19838).
T2 sequence (whole entry): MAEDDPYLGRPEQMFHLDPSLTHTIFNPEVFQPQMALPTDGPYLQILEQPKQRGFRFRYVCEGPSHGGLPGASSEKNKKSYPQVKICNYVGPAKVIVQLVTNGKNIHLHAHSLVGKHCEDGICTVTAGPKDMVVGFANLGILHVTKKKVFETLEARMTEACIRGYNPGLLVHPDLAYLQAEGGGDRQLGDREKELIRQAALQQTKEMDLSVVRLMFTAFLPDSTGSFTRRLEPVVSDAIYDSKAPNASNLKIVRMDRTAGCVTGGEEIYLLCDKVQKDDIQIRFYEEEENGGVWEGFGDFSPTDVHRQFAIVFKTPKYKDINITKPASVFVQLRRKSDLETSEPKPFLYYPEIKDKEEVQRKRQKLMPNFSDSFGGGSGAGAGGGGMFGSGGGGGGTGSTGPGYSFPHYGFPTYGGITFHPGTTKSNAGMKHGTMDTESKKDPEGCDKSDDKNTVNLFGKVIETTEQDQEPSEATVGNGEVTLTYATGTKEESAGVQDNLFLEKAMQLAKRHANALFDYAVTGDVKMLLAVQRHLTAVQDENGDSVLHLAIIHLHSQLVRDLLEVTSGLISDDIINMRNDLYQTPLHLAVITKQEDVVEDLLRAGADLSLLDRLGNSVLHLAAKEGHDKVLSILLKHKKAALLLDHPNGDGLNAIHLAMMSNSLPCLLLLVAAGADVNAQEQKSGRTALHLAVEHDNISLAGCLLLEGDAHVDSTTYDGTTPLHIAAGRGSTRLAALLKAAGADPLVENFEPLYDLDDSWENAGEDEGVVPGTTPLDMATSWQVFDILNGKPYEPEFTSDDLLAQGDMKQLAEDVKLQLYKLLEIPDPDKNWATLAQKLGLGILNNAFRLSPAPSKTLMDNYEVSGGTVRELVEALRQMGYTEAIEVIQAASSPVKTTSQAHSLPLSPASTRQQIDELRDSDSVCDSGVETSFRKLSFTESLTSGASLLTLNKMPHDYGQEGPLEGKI
The data set is described as follows: Inhibition of NF-kappaB in human JJN-3 cells assessed as reduction in p50 DNA binding activity up to 30 nM after 4 hrs by ELISA. The class given is cell-based.

The target in data set [9] is Transcription factor p65 (Homo sapiens) (UniProt Q04206). Put plainly: Inhibition of NF-kappaB in human JJN-3 cells assessed as reduction in p65 DNA binding activity up to 30 nM after 4 hrs by ELISA. The class given is cell-based.
Transcription factor p65 (Homo sapiens), sequence (Q04206 whole entry): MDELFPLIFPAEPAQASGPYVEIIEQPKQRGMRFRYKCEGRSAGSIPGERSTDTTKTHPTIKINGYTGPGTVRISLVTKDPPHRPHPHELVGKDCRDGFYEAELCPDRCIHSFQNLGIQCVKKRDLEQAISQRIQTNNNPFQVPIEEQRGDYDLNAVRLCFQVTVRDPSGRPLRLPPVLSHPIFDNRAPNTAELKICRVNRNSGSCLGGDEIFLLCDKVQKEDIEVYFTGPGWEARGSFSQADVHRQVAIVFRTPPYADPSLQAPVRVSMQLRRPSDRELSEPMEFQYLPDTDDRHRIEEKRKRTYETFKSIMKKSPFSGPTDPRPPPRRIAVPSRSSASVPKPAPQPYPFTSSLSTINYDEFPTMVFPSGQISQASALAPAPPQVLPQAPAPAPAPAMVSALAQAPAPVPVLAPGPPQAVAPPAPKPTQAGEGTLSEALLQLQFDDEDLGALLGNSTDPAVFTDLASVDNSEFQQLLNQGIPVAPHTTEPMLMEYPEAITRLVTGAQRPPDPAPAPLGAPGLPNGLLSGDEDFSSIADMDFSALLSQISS

Structures are written as SMILES. The source made the active and inactive calls. The calls are words filed in the database; no cut-off is given here.

On to `COc1cc2c(cc1OCCCC(=O)Nc1ccc3occc3c1)N=C[C@@H]1CCCN1C2=O`, for which the inhibition result in data set [1] was “inactive”. Also, the CC50 at 48 h was determined as 1400 nM in [2] and 3900 nM in data set [3]. For the same molecule, the selectivity ratio was 149 in data set [4] and 415 in data set [7]. Further, the values for the CC50 in [5] and in data set [6] were 44 nM and 9.4 nM, respectively. The inhibition result in data set [8] and in [9] was “Active” in each case.

As for `COc1ccc(NC(=O)CCCOc2cc3c(cc2OC)C(=O)N2CCC[C@H]2C=N3)cc1`, the inhibition result in [1] and in data set [9] was “inactive” in each case. Besides, the CC50 at 48 h is 640 nM in data set [2] and 690 nM in data set [3]. The selectivity ratio in data set [4] is 71.9; in data set [7], 77.5. Further, the results for the CC50 in data set [5] and in [6] were 15.3 nM and 8.9 nM, respectively. Moreover, the inhibition result in data set [8] is “Active”.

For `CCNC(=O)CCCOc1cc2c(cc1OC)C(=O)N1CCC[C@H]1C=N2`, the CC50 turned out to be 28700 nM in data set [5] and 11700 nM in [6].

As to `COc1cc2c(cc1OCCCC(=O)Nc1ccc(C)c(C)c1)N=C[C@@H]1CCCN1C2=O`, the CC50 in [5] came out at 23.7 nM; in data set [6], 8.6 nM.

As for `COC(=O)c1cc2cc(NC(=O)CCCOc3cc4c(cc3OC)C(=O)N3CCC[C@H]3C=N4)ccc2o1`, the CC50 at 48 h was determined as 410 nM in [2] and 2100 nM in data set [3]. The values for the selectivity ratio in data set [4] and in data set [7] were 46.1 and 236, respectively. Besides, the CC50 was 49 nM in [5] and 8.9 nM in data set [6].

On to `COc1cc2c(cc1OCCCC(=O)Nc1ccc(O)cc1)N=C[C@@H]1CCCN1C2=O`, for which the inhibition entry in data set [1] and in [9] was “inactive” in each case. The values for the CC50 in [5] and in [6] were 2200 nM and 5500 nM, respectively. In data set [8], the inhibition entry was “Active”.

Consider `CCCCNC(=O)CCCOc1cc2c(cc1OC)C(=O)N1CCC[C@H]1C=N2`, for which the results for the CC50 in data set [5] and in data set [6] were 51600 nM and 22400 nM, respectively.

For `COc1cc2c(cc1OCCCC(=O)Nc1ccccc1)N=C[C@@H]1CCCN1C2=O`, the inhibition result in data set [1] and in data set [9] was “inactive” in each case. The CC50 in data set [5] is 26.4 nM; in [6] it was 11.6 nM. For the same molecule, the inhibition result in data set [8] is “Active”.

For the molecule `COc1cc2c(cc1OCCCC(=O)Nc1ccncc1)N=C[C@@H]1CCCN1C2=O`, the CC50 in [5] is 6700 nM; in data set [6] it was 4900 nM.

On to `CCCOc1ccc(NC(=O)CCCOc2cc3c(cc2OC)C(=O)N2CCC[C@H]2C=N3)cc1`, for which the CC50 at 48 h in data set [2] came to 390 nM; in [3], 1100 nM. In addition, the figures for the selectivity ratio in [4] and in data set [7] were 45.9 and 129, respectively. In addition, the CC50 in [5] is 8.7 nM; in [6], 8.5 nM.

Take `COc1cc2c(cc1OCCCC(=O)Nc1cccc(C)c1)N=C[C@@H]1CCCN1C2=O`: the CC50 stood at 20.2 nM in [5] and 13.6 nM in data set [6].

Take `COc1cc2c(cc1OCCCC(=O)Nc1ccc3c(c1)CCO3)N=C[C@@H]1CCCN1C2=O`: the CC50 turned out to be 14.7 nM in data set [5] and 5.1 nM in [6].

For the molecule `COc1cc2c(cc1OCCCC(=O)NC1CCCCC1)N=C[C@@H]1CCCN1C2=O`, the CC50 at 48 h turned out to be 1700 nM in data set [2] and 12400 nM in data set [3]. In addition, the selectivity ratio in data set [4] is 0.24; in [7], 1.74. Also, the figures for the CC50 in data set [5] and in [6] were 1400 nM and 7100 nM, respectively.

As to `CNC(=O)CCCOc1cc2c(cc1OC)C(=O)N1CCC[C@H]1C=N2`, the CC50 in data set [5] was 18500 nM; in data set [6] it was 16100 nM.

As for `COC(=O)c1cc(NC(=O)c2cc(NC(=O)CCCOc3cc4c(cc3OC)C(=O)N3CCC[C@H]3C=N4)cn2C)cn1C`, the values for the CC50 in [5] and in data set [6] were 21 nM and 39 nM, respectively.

Take `CCCNC(=O)CCCOc1cc2c(cc1OC)C(=O)N1CCC[C@H]1C=N2`: the figures for the CC50 in [5] and in data set [6] were 12700 nM and 25100 nM, respectively.

With `COc1cc2c(cc1OCCCC(=O)Nc1ccc(C)cc1)N=C[C@@H]1CCCN1C2=O`, the CC50 is 17.5 nM in data set [5] and 12.3 nM in [6].

As to `COc1cc2c(cc1OCCCC(=O)Nc1ccc3c(c1)CCC3)N=C[C@@H]1CCCN1C2=O`, the CC50 amounted to 30 nM in data set [5] and 7.7 nM in data set [6].

Consider `COc1cc2c(cc1OCCCC(=O)Nc1cccnc1)N=C[C@@H]1CCCN1C2=O`, for which the CC50 was determined as 1600 nM in [5] and 4200 nM in [6].

The values above are taken from ChEMBL document CHEMBL4411330, “Effects of Systematic Shortening of Noncovalent C8 Side Chain on the Cytotoxicity and NF-κB Inhibitory Capacity of Pyrrolobenzodiazepines (PBDs)” (J Med Chem, 2019).
